Measurements collected from several papers.
Target: Tyrosine-protein kinase ZAP-70 (ZAP70, Homo sapiens, UniProt P43403)
Sequence (P43403 1-619, as in one of the studies): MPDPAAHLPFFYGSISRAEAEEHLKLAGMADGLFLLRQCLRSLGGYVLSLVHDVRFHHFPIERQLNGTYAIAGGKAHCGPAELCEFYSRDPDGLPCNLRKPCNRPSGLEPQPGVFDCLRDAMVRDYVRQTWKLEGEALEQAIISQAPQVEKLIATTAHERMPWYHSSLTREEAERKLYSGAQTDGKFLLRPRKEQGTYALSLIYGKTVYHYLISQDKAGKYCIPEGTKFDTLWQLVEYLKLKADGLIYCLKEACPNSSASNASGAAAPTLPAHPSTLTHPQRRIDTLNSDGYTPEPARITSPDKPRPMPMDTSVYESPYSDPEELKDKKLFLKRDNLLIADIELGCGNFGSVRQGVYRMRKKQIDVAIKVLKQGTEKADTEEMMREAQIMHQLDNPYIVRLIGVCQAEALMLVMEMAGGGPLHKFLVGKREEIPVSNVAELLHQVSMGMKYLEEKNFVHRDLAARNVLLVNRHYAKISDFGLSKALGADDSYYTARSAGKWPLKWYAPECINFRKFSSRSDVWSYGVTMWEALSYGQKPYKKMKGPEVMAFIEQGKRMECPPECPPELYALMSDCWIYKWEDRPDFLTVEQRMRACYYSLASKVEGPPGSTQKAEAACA

`O=C(NCCCN1CCOCC1)c1ccc(Nc2ncc(Cl)c(-c3ccc(Cl)s3)n2)cc1` gave a remaining binding of 88% (binding; competition with immobilised ligand; 1 µM).
The remaining binding of `C[C@@H](c1ccc(-n2cnc3c(N)ncnc32)cc1)N1CCc2nn(C)c(Cc3ccccc3)c2C1=O` is reported as 94% (binding; competition with immobilised ligand; 0.1 µM).
`COc1ccc2c(O[C@@H]3C[C@H]4C(=O)N[C@]5(C(=O)O)CC5/C=C\CCCCC[C@H](NC(=O)OC5CCCC5)C(=O)N4C3)cc(-c3csc(NC(=O)C(C)C)n3)nc2c1C` (some centres unmarked) has a remaining binding of 100% (cell-free assay; competition with immobilised ligand; 1 µM).
The remaining binding of `Nc1ncc2c(n1)-c1c([nH]c3ccc(C#CC4CC4)cc13)CCCC2` is reported as 92% (binding; competition with immobilised ligand; 1 µM).
The remaining binding of `CNCc1ccccc1-c1csc([C@@H](C)Nc2nc(C)nc3cc(OC)c(OC)cc23)c1` is reported as 87% (cell-free assay; competition with immobilised ligand; 1 µM).
`N#Cc1ccccc1CSc1nnc2c(n1)[nH]c1ccccc12` has a remaining binding of 78% (binding; competition with immobilised ligand; 10 µM).
`CN(C)c1ncc(F)c(-c2cnn3ncccc23)n1` has a remaining binding of 79% (binding; 1 µM).
`C[C@@H]1CN(c2ccc3ncc(-c4ccc5[nH]nc(C6CC6)c5c4)n3n2)C[C@H](C)O1` gave a remaining binding of 100% (binding; competition with immobilised ligand; 0.5 µM).
With `C[C@@H](c1cccc(C#N)c1)n1cc(Cl)cc(C(N)=O)c1=N` the remaining binding was 84% (cell-free assay; competition with immobilised ligand; 1 µM).
With `C[C@H]1CCN(c2nccc(-c3cnn4ncccc34)n2)C1` the remaining binding was 73% (binding; 1 µM).
`O=C(O)[C@@H]1[C@@H](Cn2nnc3ccccc3c2=O)CC[C@H]1C(=O)c1ccc(OCCC2CCOCC2)cc1` gave a remaining binding of 99% (cell-free assay; competition with immobilised ligand; 1 µM).
`N[C@H]1CCN(c2nccc(-c3cnn4ncccc34)n2)C1` has a remaining binding of 100% (binding; 1 µM).
For `O=C(c1ccc(Nc2nccc(-c3cc4ccccc4s3)n2)cc1)N1CCC(N2CCCC2)CC1`, the remaining binding was 15% (binding; competition with immobilised ligand; 1 µM).
`CCOC(=O)c1cc2cc(-c3cc(C(=O)NCc4ccc(C(=O)O)cc4)nn3C)ccc2[nH]1` has a remaining binding of 98% (cell-free assay; competition with immobilised ligand; 0.1 µM).
The remaining binding of `CN(C)c1nccc(-c2cnn3ncccc23)n1` is reported as 72% (binding; 1 µM).
With `O=C(c1ccc(Nc2ncc(Cl)c(-c3cc4ccccc4s3)n2)cc1)N1CCC(N2CCCC2)CC1` the remaining binding was 10% (binding; competition with immobilised ligand; 1 µM).
With `Cc1cc(-n2nc(Cc3cc(F)cc(C(F)(F)F)c3)nc2C)ccc1C(N)=O` the remaining binding was 82% (cell-free assay; competition with immobilised ligand; 1 µM).
`COc1ncc2cc3ccccc3nc2c1C#N` has a remaining binding of 88% (cell-free assay; competition with immobilised ligand; 5 µM).
With `COc1cnc(Nc2cccc(S(N)(=O)=O)c2)nc1N1CCN(c2ccccc2)CC1` the remaining binding was 84% (binding; competition with immobilised ligand; 1 µM).
For `F[C@@H]1CCN(c2nccc(-c3cnn4ncccc34)n2)C1`, the remaining binding was 100% (binding; 1 µM).
`CCN1CCN(Cc2ccc(C(=O)Nc3ccc(C)c(Oc4ccc5c(c4)CC(=O)N5)c3)cc2C(F)(F)F)CC1` gave a remaining binding of 100% (binding; competition with immobilised ligand; 1 µM).
`CS(=O)(=O)NCC[C@H](NC(=O)c1cncc2c1cnn2-c1ccc(F)cc1)c1ccnc(S(C)(=O)=O)c1` gave a remaining binding of 80% (cell-free assay; competition with immobilised ligand; 1 µM).
With `CC1CCCN1c1nccc(-c2cnn3ncccc23)n1` (centres unmarked) the remaining binding was 100% (binding; 1 µM).
With `O=C(Nc1c[nH]nc1C(=O)NC1CCNCC1)c1cc(F)cc(F)c1` the remaining binding was 87% (binding; competition with immobilised ligand; 1 µM).
With `CN(C)c1nccc(-c2cnc3ncccn23)n1` the remaining binding was 90% (binding; 1 µM).
`O=C(N1CCS(=O)(=O)CC1)N1C[C@H](c2ccc(OC(F)(F)F)cc2)C[C@H](c2nc(C3CC3)no2)C1` gave a remaining binding of 90% (cell-free assay; competition with immobilised ligand; 1 µM).
